Screening results as filed in PubChem BioAssay.
Compounds with a hit are over-represented: about 2.7% of the library has one in this group of screens.
Phagocyt inh – blocks phagocytosis by macrophages; J774A.1 macrophage IgG-bead phagocytosis, imaging; inhibition, % at 5 µM; actives 0.07% (n = 110,000);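 active = inhibition above the mean of the plate negative controls plus 5 SD, cut at about 13% in these data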;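 also: phagocytic index as fraction of beads internalized from green versus red external bead signal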
Yeast life ext – yeast lifespan extension | actives 0.68% (n = 130,000) | inhibition of the nicotinamide effect, % at 10 µM | AID 775 | S. cerevisiae growth with nicotinamide, OD615; deaD strain in restrictive glucose medium;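 active = inhibition above a set limit, placed 3 SD over the median of all compounds, cut at about 26% in these data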
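Test system: DeaD-strain S. cerevisiae / Buffer or medium: restrictive glucose medium / Also added: nicotinamide 1.5 mM / Doses: one concentration, 10 µM, DMSO 0.25% / Schedule: 48 h at 30 °C / Signal: OD615 measurement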
RAM network inh – yeast RAM network inhibition | S. cerevisiae dse1pr::URA3 reporter, 5-FOA growth OD615, 2 d; analog-sensitive cbk1-as2 kinase mutant strain | inhibition, % at 50 µM | actives 1.8% (n = 190,000) | AID 868;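 active = inhibition above a set limit, 3 SD over mean compound inhibition, cut at about 8.4% in these data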;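 also: inhibition rescues growth on 5-FOA so higher OD means more RAM inhibition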
BB579 growth dn – yeast BB579 growth reduction in restrictive medium; actives 0.51% (n = 140,000); inhibition, % at 10 µM; S. cerevisiae BB579 growth, OD615, 48 h;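 active = inhibition above a set limit, 3 SD over the mean compound inhibition, cut at about 44% in these data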
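System: Saccharomyces cerevisiae DeaD strain BB579, replicative lifespan model yeast | Buffer or medium: Restrictive glucose-based CSMM-D medium | Times: 4 h preincubation and 48 h exposure at 30 °C | Detection: OD615 turbidity measurement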
Numbers stand for hits.

Screening CC1CCCCN1C(=S)Nc1ccc2nc3n(c(=O)c2c1)CCCCC3 (configuration not stated) returned Phagocyt inh inactive, Yeast life ext 55.9, RAM network inh inactive and BB579 growth dn inactive.
Screening CC(C)c1ccc(C2C3CSCC=C3C(C#N)=C(N)C2(C#N)C#N)cc1 (configuration not stated) returned Phagocyt inh inactive, Yeast life ext 28.8, RAM network inh inactive and BB579 growth dn inactive.
For O=C(Nc1cccc(O)c1)c1cc2nc(-c3ccccc3)cc(-c3ccccc3)n2n1 the results were Phagocyt inh inactive, Yeast life ext inactive, RAM network inh 9.7 and BB579 growth dn inactive.
For CC(Nc1ccc(Cl)cc1)c1cc(Cl)ccc1O (configuration not stated) the results were RAM network inh inactive and BB579 growth dn inactive.
Cc1ccc2c(c1)C(=NC1CCCCC1)c1cc3ccccc3nc1-2 was read as Phagocyt inh inactive, Yeast life ext inactive, RAM network inh inactive and BB579 growth dn 59.7.
For CCOC(=O)c1sc(NC(=O)CSc2nnnn2-c2ccccc2)nc1C the results were Phagocyt inh inactive, Yeast life ext inactive, RAM network inh inactive and BB579 growth dn inactive.
O=C(/C=C/c1cc([N+](=O)[O-])ccc1OC(F)F)Nc1ccc(OC(F)F)cc1 was read as RAM network inh inactive.
`Cc1ccc(C(NC(=O)C(C)C)c2cc([N+](=O)[O-])c3cccnc3c2O)cc1` (configuration not stated) gave Phagocyt inh inactive, Yeast life ext inactive, RAM network inh inactive and BB579 growth dn 85.8.
Screening CN(C(=O)Cc1c(C(=O)O)n(C)c2ccccc12)c1ccc(F)cc1 returned RAM network inh inactive.
Screening CCOC(=O)c1c(NC(=O)Cn2nc(C(F)F)cc2C(F)F)sc(C)c1C returned Phagocyt inh inactive, Yeast life ext inactive, RAM network inh 9.6 and BB579 growth dn inactive.
For NC(=S)N/N=C/c1coc2c(ccc3ccccc32)c1=O the results were Phagocyt inh inactive, Yeast life ext inactive, RAM network inh inactive and BB579 growth dn inactive.
`COc1ccc(-n2c(C)c(C(C)=O)c3cc(OCC(N)=O)ccc32)cc1` gave RAM network inh 8.8.
`O=C1CCC(CCC(=O)N2CCCC(C(=O)c3cccc(C(F)(F)F)c3)C2)=NN1` (configuration not stated) gave RAM network inh inactive.
Cc1ccc(NC(=O)C2(c3ccccc3)CC2(Cl)Cl)cc1C (configuration not stated) was read as Yeast life ext inactive, RAM network inh inactive and BB579 growth dn inactive.
Cc1cc(C(=O)CN2C(=O)NC3(CCCC3)C2=O)c(C)n1-c1ccc2c(c1)OCO2 was read as Phagocyt inh inactive, Yeast life ext inactive, RAM network inh inactive and BB579 growth dn inactive.
Cc1cccnc1Nc1nc(-c2ccccn2)cs1 was read as Phagocyt inh inactive, Yeast life ext inactive, RAM network inh inactive and BB579 growth dn 95.
`CN(C)c1ccc(-c2noc(C3CCN(S(=O)(=O)c4cccc(C(=O)O)c4)CC3)n2)cc1` gave Yeast life ext inactive, RAM network inh 9.8 and BB579 growth dn inactive.
`N#Cc1ccccc1Sc1ccccc1C(=O)OCc1nnc(-c2ccccc2)o1` gave Phagocyt inh inactive, Yeast life ext inactive, RAM network inh 10 and BB579 growth dn inactive.
`O=C(NCCO)c1ccc(Oc2ccc(C(F)(F)F)cc2[N+](=O)[O-])cc1` gave RAM network inh inactive.
Screening CCNCCNC(=O)c1c(O)c2ccccc2n(CC)c1=O returned Phagocyt inh inactive, Yeast life ext inactive, RAM network inh inactive and BB579 growth dn inactive.
`Oc1c(Br)cc(Br)cc1C=Nc1ccc2c(c1)OCCO2` gave RAM network inh inactive.
`COc1ccc(C(=O)N[C@H](C(=O)N2CCN(c3ccccc3F)CC2)C(C)C)cc1` gave RAM network inh inactive.
Screening COc1ccc(-c2noc(CSc3nnc(-c4ccncc4)n3-c3ccc(F)cc3)n2)cc1OC returned Phagocyt inh inactive, Yeast life ext 148, RAM network inh inactive and BB579 growth dn inactive.
O=[N+]([O-])c1ccccc1-c1cc(-c2cc(Cl)ccc2O)n[nH]1 was read as Phagocyt inh inactive, Yeast life ext inactive, RAM network inh inactive and BB579 growth dn 96.
Screening COC(=O)c1[nH]c2ccc(F)cc2c1NS(=O)(=O)c1ccc(F)c(C)c1 returned Phagocyt inh inactive, Yeast life ext inactive, RAM network inh 10.5 and BB579 growth dn inactive.
NC(=O)/C=C\c1cn(-c2ccccc2)nc1-c1ccc2c(c1)OCCO2 was read as Phagocyt inh inactive, Yeast life ext inactive, RAM network inh inactive and BB579 growth dn inactive.
For CC12C(=O)N(c3ccccc3C(=O)O)C(=O)C1C1C=CC2C1 (configuration not stated) the results were Phagocyt inh inactive, Yeast life ext inactive, RAM network inh inactive and BB579 growth dn inactive.
`CC(Nc1ccc(Br)cn1)c1cc(Cl)ccc1O` (configuration not stated) gave Phagocyt inh inactive, Yeast life ext inactive, RAM network inh inactive and BB579 growth dn 60.
Cc1ccc(S(=O)(=O)N2CCCCC2)cc1NC(=O)COC(=O)Cc1ccc(Cl)cc1 was read as Phagocyt inh inactive, Yeast life ext inactive, RAM network inh inactive and BB579 growth dn inactive.
Screening CS(=O)(=O)c1nc2c(cc1C#N)CCCC2 returned RAM network inh inactive.
O=C(CN1C(=O)CC(c2ccco2)Sc2ccccc21)NC1CCCCC1 (configuration not stated) was read as RAM network inh inactive.
Screening Cc1ccc(NC(=O)CSc2nn(-c3ccc(Cl)cc3)c(=S)s2)cc1S(=O)(=O)N(C)C returned Phagocyt inh inactive, Yeast life ext inactive, RAM network inh 11 and BB579 growth dn inactive.
CC(=O)Nc1ccc(S(=O)(=O)N(c2cccnc2)S(=O)(=O)c2ccc(NC(C)=O)cc2)cc1 was read as RAM network inh 10.0 and BB579 growth dn inactive.
For CCOC(=O)CN1C(=O)C2Cc3ccccc3CN2C1=S (configuration not stated) the results were Phagocyt inh inactive, Yeast life ext inactive, RAM network inh inactive and BB579 growth dn inactive.
CCCOc1ccc(OCCn2nc(C(=O)O)c3ccccc3c2=O)cc1 was read as RAM network inh 9.6.
For CCOCCCNC(=O)c1ccc(OC)cc1 the results were Phagocyt inh inactive, Yeast life ext inactive, RAM network inh inactive and BB579 growth dn inactive.
`O=Nc1ccc(NOC(=O)c2ccccc2)cc1` gave Phagocyt inh inactive, Yeast life ext inactive, RAM network inh inactive and BB579 growth dn inactive.
